Experimental data from different studies.
Protocols differ between the studies behind these lines.
Target: Serine/threonine-protein kinase 25 (STK25, Homo sapiens, UniProt O00506)

Compound	test	conditions	measurement	value
CN(C)c1ncc(F)c(-c2cnn3ncccc23)n1	binding	1 µM	remaining binding	100%
Nc1ncnc2occ(-c3ccc(NC(=O)Nc4cc(C(F)(F)F)ccc4F)cc3)c12	cell-free assay, inhibitor	20 µM	remaining signal	77%
CC1=C(C#N)C(c2ccc3c(c2)c(NC(=O)c2ccccc2C)nn3C)C(C#N)=C(C)N1	cell-free assay, competition with immobilised ligand	1 µM	remaining binding	100%
CCCCNc1ncc2c(-c3ccc(F)cc3)nn(C[C@H]3CC[C@H](N)CC3)c2n1	target engagement in cells, inhibitor, chemoproteomics	20 mM	inhibition	5.7%
COc1cc2ncnc(Nc3ccc(Oc4ccccc4)cc3C)c2cc1OC	enzyme activity, inhibitor	1 µM	inhibition	-2%
Cc1cnc(NC2CCOCC2)nc1-n1cnc(C(=O)NC(CN)c2cc(F)cc(Cl)c2)c1 (centres unmarked)	enzyme activity, inhibitor, radiometric	1 µM	remaining activity	71%
O=C(Nc1cnc(Oc2ccc(F)cc2)nc1)N1CCc2ncccc2[C@@H]1c1ccc(F)cc1	cell-free assay, competition with immobilised ligand	1 µM	remaining binding	82%
COc1cccc2c(NCc3ccccc3)nc(-n3c(N)nc4ccccc43)nc12	target engagement in cells, inhibitor, chemoproteomics	20 mM	inhibition	3.5%
O=C(NCc1ncc(C(F)(F)F)cc1Cl)c1ccc2c(c1)C1(CCS(=O)(=O)CC1)[C@H](C1CC1)N2S(=O)(=O)c1ccc(F)cc1	cell-free assay, competition with immobilised ligand	1 µM	remaining binding	100%
O=C1NC(=O)c2cc(Nc3ccc(F)cc3)c(Nc3ccc(F)cc3)cc21	cell-free assay	0.5 µM	remaining signal	101%
C[C@@H]1CN(c2cc(-c3nn(C)c4ccc(OC5(C)CC5)cc34)ncn2)C[C@H](C)O1	cell-free assay, competition with immobilised ligand	1 µM	remaining binding	100%
O=C(Nc1cnn(-c2csc(C(=O)NC3COC3)c2)c1)Nc1c(F)cccc1Cl	enzyme activity, inhibitor	5 µM	remaining activity	96.1%
COc1cc(-c2cc(-c3ccc(N4CCNCC4)cc3)cnc2C)cc(OC)c1OC	enzyme activity, inhibitor	1 µM	inhibition	2%
N#CCCc1ccc2c(c1)-c1[nH]c3ccc([N+](=O)[O-])cc3c1CC(=O)N2	cell-free assay	0.5 µM	remaining signal	91.1%
C[C@H](c1cccc(C#N)c1)n1cc(Cl)cc(C(N)=O)c1=N	cell-free assay, competition with immobilised ligand	1 µM	remaining binding	100%
Cc1ccc(Nc2nccc(N(C)c3ccc4c(C)n(C)nc4c3)n2)cc1S(N)(=O)=O	enzyme activity, inhibitor	0.5 µM	remaining activity	97.3%
Cn1c2c(Cl)c(Cl)ccc2c2cc[nH]c(=O)c21	thermal stability, DSF	10 µM	ΔTm	0.5 °C
CC(C)(C)c1nc(-c2cccc(NS(=O)(=O)c3c(F)cccc3F)c2F)c(-c2ccnc(N)n2)s1	enzyme activity, inhibitor, radiometric	1 µM	remaining activity	51%
CCN1CCC2(CC1)NC(=O)c1c(c3ccc(Cl)c(Cl)c3n1C)C2C#N (racemic)	thermal stability, DSF	10 µM	ΔTm	-0.2 °C
Cc1cc(C)c(-n2ccn3nc(-c4cccnc4)cc23)cc1NC(=O)c1cc(C#N)cc(S(F)(F)(F)(F)F)c1	cell-free assay, competition with immobilised ligand	0.1 µM	remaining binding	79.1%
CCCS(=O)(=O)Nc1ccc(F)c(C(=O)c2c[nH]c3ncc(-c4ccc(Cl)cc4)cc23)c1F	enzyme activity, inhibitor	1 µM	inhibition	< 10%
O=C1Nc2ccc(Cl)cc2C1=Cc1cc(Cl)c(O)c(Cl)c1	cell-free assay	0.5 µM	remaining signal	94%
CN1CCC2(CC1)NC(=O)c1c(c3ccc(Cl)c(Cl)c3n1C)C2C#N (racemic)	thermal stability, DSF	10 µM	ΔTm	0.3 °C
Cc1noc([C@H]2C[C@@H](c3ccc(C(F)(F)F)cc3)CN(C(=O)N3CCS(=O)(=O)C3)C2)n1	cell-free assay, competition with immobilised ligand	1 µM	remaining binding	89%
Cc1sc(C(=O)NC2COC2)cc1-n1cc(NC(=O)Nc2c(F)cccc2Cl)cn1	enzyme activity, inhibitor	10 µM	remaining activity	70.5%
CC(C)(O)[C@H]1CC[C@H](Nc2ccc3ncc(-c4cccc(C(F)(F)F)c4)n3n2)CC1	enzyme activity, inhibitor	1 µM	remaining activity	87%
